Read-outs that look alike come from different tables or passages of the source. Peptide text beside a SMILES is read from it. * marks the point of attachment. Cbz = O=C(OCc1ccccc1)*
What was measured:
Format in all cases: biochemical
[1] = biological target: T1, caspase-like (CaL) activity of rabbit proteasome fraction II (Oryctolagus cuniculus, UniProt A0A5F9DQW2); assay: Inhibition of proteasome-catalyzed hydrolysis of CaL sensor CaL1–633
T1 sequence (A0A5F9DQW2 1-212): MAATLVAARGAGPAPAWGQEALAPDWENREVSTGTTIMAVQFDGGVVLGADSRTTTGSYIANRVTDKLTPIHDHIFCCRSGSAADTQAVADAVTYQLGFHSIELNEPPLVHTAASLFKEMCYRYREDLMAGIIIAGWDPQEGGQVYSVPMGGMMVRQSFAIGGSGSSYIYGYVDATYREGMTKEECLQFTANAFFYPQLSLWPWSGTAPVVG

[2] = biological target: T2, chymotrypsin-like (ChL) activity of rabbit proteasome fraction II (Oryctolagus cuniculus, UniProt G1T4Q9); assay: Inhibition of proteasome-catalyzed hydrolysis of ChL sensor ChL1–488
T2 sequence (G1T4Q9 1-263): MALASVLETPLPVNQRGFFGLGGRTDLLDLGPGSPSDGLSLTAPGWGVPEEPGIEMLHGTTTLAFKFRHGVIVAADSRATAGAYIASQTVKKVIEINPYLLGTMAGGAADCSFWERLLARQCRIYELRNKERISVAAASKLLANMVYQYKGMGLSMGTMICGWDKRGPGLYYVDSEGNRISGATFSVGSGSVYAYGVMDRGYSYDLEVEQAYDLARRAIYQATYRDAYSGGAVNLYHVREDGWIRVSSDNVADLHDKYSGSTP

[3] = biological target: yeast proteasome CaL mutant (Saccharomyces cerevisiae, UniProt P25043+P30656+P38624); assay: Rate of sensor cleavage by yeast deficient lysate, CaL mutant
[4] = tested on: rabbit proteasome fraction II; assay: Rate of proteolysis
How it was run: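 Fluorescence followed 2 h at RT. Rate came from a linear fit to the first 10% substrate consumption. FU were converted to μmol via overnight-spiked fold change and a standard line. No-enzyme controls were run. Values are mean ± SD of triplicates.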

proteasome = tested on: proteasome

Compound	IC50 [1] [µM]	IC50 [2] [µM]	proteolysis by the proteasome containing the mutation in the CaL subunit [3]	specific activity ([4]; 2.5 μM sensor) [nmol min^–1 mg^–1 enzyme]	specific activity ([4]; 5 μM sensor) [nmol min^–1 mg^–1 enzyme]	effect on TL activity (proteasome; in the presence of CaL1–633)	reduction of the rate of proteolysis of ChL1–488 (proteasome; in the presence of CaL1–633)	reduction of the rate of proteolysis of ChL1–488 (proteasome; in the presence of TL1–550)	effect on CaL activity (proteasome; in the presence of TL1–550)	enhancement of the rate of TL1–550 hydrolysis (proteasome; when ChL1–488 is present)
CC(C)C[C@@H](C=O)NC(=O)[C@H](CC(C)C)NC(=O)[C@H](CC(C)C)NC(=O)OCc1ccccc1 [MG132] (Cbz-Leu-Leu-Leu-aldehyde)	180 ± 150	0.62 ± 0.06								
DyLight633–nLPnLDK(AB40) [CaL1–633]			not proteolyzed	0.03 ± 0.001	0.02 ± 0.002	reduced				
FAM–HHSLK(AB40) [ChL1–488]				0.22 ± 0.02	0.31 ± 0.03		up to 90%	up to 50%		
TAMRA–LRRK(AB40) [TL1–550]				0.05 ± 0.003	0.06 ± 0.001				impaired	up to 5 fold

From paper PMC4340355 (ACS Chemical Biology, 2014)
